Source: PubChem
Compounds with a hit are over-represented: about 3.9% of the library has one in this group of screens.
HCV core dimer: HCV core protein dimerization inhibition; TR-FRET GST/Flag-core106 dimerization, 1536-well; inhibition, % at 5 µM; actives 0.33% (n = 300,000); AID 1899;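 active means inhibition above the mean of all tested compounds plus 3 SD, set per screening campaign, cut at about 45% in these data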
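System: GST/Flag-tagged HCV core106 proteins. Incubation: compound-protein-antibody incubation 4 h at 22.5 °C. Technique: HTRF with 340 nm excitation, 617/671 nm emission. Medium: KF-containing HEPES buffer, pH 7.45, DTT, CHAPS, BSA. Read-out: inhibition (%) from 671 over 617 nm ratio. Also added: Eu(K)-anti-GST 90 ng/mL plus XL665-anti-Flag 1 µg/mL.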
HCV NS3 hel inh: blocks Hepatitis C virus NS3 helicase unwinding; NS3 helicase DNA unwinding, Cy5 molecular beacon fluorescence; inhibition, % at 10.9 µM; actives 0.56% (n = 290,000); AID 1800;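 active means inhibition above the mean of all tested compounds plus 3 SD, set per campaign, cut at about 35% in these data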;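 further: 0% = DMSO wells and 100% = thioflavine S control wells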
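Assay system – hepatitis C virus NS3 helicase domain fragment enzyme · Buffer or medium – MOPS pH 6.5, MgCl2, DTT, Tween20, BSA · Reagent – Cy5/quencher beacon DNA duplex and ATP to start · Compound – single 10.9 µM dose · Timing – 1 h at 25 °C · Technique – Cy5 beacon fluorescence read at start and 1 h · Measure – % inhibition of unwinding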
HSF1 activator: increases HSF-1 driven luciferase reporter signal; NIH3T3-HGL HSF-1 luciferase reporter, MG132, 8 h; 100% = twice DMSO control signal; activation, % at 9 µM; actives 1.7% (n = 300,000);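 active means mean replicate activation of at least 50% with a set share of replicates each reaching 50%; inconclusive means only one of those two conditions met; inactive means mean below 50% and too few replicates reaching it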;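 further: 0% = median of the neutral control wells and 100% = twice that signal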
HSF1 inh: HSF1 inhibition; AID 2098; actives 0.77% (n = 300,000); activity change, negative = inhibition, % at 7.5 µM (by protocol); NIH3T3-HGL HSE-luciferase, MG132-induced, luminescence 8 h; hits give low values;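 active means more than half of replicate wells show activity change below -50%, luminescence cut by over half; inconclusive means some wells, but at most half, below -50%; inactive means no replicate well below -50%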;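 further: luciferase reports HSF-1 transcriptional activity via heat shock element; 0% = median of DMSO wells and -100% = zero luminescence signal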
HSP90 refold inh: inhibitors of HSP90 luciferase refolding in rabbit reticulocyte lysate | actives 0.91% (n = 290,000) | inhibition, % at 5.6 µM | luciferase refolding luminescence, 3 h | AID 1789;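 active means inhibition above the screen-wide mean plus 3 SD, computed separately per campaign, cut at about 16% in these data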;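 further: 0% = DMSO wells and 100% = 60 µM geldanamycin wells; inhibitors lower the luminescence because luciferase stays unfolded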
FID counter: displaces DNA intercalator in HCV helicase counter-screen. DNA fluorescent intercalator displacement, fluorescence. inhibition, % at 7.9 µM. actives 0.17% (n = 290,000); in the data active means inhibition above about 37%;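 further: 0% = vehicle and 100% = reference compound; higher means more ethidium bromide displaced from hairpin DNA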
HSP90 confirm: HSP90 inhibition, confirmation assay | shares compounds with HSP90 refold inh | rabbit reticulocyte lysate, luciferase refolding luminescence, 3 h | inhibition, % at 5.9 µM | actives 64% (n = 2,300); in the data active means inhibition above about 18%;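 further: 0% = vehicle wells and 100% = reference inhibitor wells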
FLuc counter: counter-screen for HSP90 inhibitors: inhibitors of firefly luciferase | shares compounds with HSP90 refold inh | purified native firefly luciferase, luminescence | inhibition, % at 5.9 µM | actives 48% (n = 2,300);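 active means inhibition above the mean inhibition of all tested sample wells plus 3 SD, cut at about 10% in these data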;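 further: 0% = DMSO with luciferase and 100% = wells lacking luciferase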
Target sequence (P08659 whole entry, looked up): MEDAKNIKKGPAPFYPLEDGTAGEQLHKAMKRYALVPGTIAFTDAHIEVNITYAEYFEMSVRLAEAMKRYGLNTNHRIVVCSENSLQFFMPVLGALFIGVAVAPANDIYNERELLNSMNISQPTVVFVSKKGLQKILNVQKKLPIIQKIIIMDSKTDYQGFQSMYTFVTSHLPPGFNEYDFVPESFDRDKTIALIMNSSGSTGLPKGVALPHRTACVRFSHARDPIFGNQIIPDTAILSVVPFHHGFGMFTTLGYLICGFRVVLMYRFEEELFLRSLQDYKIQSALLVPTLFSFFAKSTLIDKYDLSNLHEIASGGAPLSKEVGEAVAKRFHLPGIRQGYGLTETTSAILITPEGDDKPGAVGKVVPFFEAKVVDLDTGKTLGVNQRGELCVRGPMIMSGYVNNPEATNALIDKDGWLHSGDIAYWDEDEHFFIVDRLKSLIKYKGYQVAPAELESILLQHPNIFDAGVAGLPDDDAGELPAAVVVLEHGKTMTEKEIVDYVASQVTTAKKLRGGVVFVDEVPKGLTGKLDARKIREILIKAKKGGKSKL
* = called active by the depositor; u = inconclusive; x = no result shown.

SMILES | HCV core dimer | HCV NS3 hel inh | HSF1 activator | HSF1 inh | HSP90 refold inh | FID counter | HSP90 confirm | FLuc counter
CCn1c(C)nc2cc(C#N)ccc21 | 0 | 1 | -13 | -7 | -1 | 0 | x | x
Cc1cccc(C(=O)N(Cc2nc3ccccc3c(=O)[nH]2)C2CCCCC2)c1 | 6 | 4 | 34 | 1 | 0 | -46 | x | x
Cc1ccc2nc(-c3ccc(SCC(=O)O)nc3)[nH]c2c1 | -3 | 6 | -21 | -7 | 9 | 2 | x | x
CCOc1ccccc1NC(=O)CSc1nnc(-c2ccncc2)o1 | -1 | x | -2 | 3 | x | x | x | x
Fc1ccc(-[n+]2nc(Nc3ccccc3)sc2-c2cccc(Cl)c2Cl)cc1 | -30 | 31 | 12 | 4 | -3 | -12 | x | x
COc1ccc(Nc2nc(-c3sc(N)nc3C)cs2)cc1 | 2 | 3 | 23 | 4 | 30* | 12 | -4 | -21
CCc1sc(C(=O)Nc2nc(C)cs2)cc1C | x | -11 | 46 | 19 | 21* | -6 | 34* | 20*
CCCCn1c(N)c(N(CC(C)C)C(=O)c2cccc(S(=O)(=O)N3CCCCCC3)c2)c(=O)[nH]c1=O | -12 | 4 | -3 | -6 | 1 | -23 | x | x
CC1=C(CC(=O)c2ccccc2)C(=O)c2ccccc2C1=O | -22 | 1 | -28 | -8 | 17* | 1 | 10 | -11
COc1ccc(N2C(N)=C(C#N)C(c3ccsc3)C3=C2CCCC3=O)c(OC)c1 (stereo unspecified) | -14 | 0 | 0 | 2 | 3 | -22 | x | x
CN(Cc1ccn[nH]1)C(=O)C1CCC(=O)N(Cc2cccc(C(F)(F)F)c2)C1 (stereo unspecified) | 1 | 5 | -16 | -4 | 1 | -11 | x | x
COc1cc(OC)cc(-c2nnc(SCC(=O)N(C(C)C)C(C)C)o2)c1 | -4 | -11 | 5 | -5 | 3 | -14 | x | x
COc1ccc(C/C(C)=N/NC(=S)Nc2ccccc2F)cc1 | 1 | 5 | -70 | -64* | 36* | -7 | 48* | 35*
Cc1ccccc1NC1=C(Cl)C(=O)N(C2CCCCC2)C1=O | 3 | 0 | 1 | -3 | -2 | -4 | x | x
Cc1ccc(/C=N/NC(=O)c2ccccn2)s1 | 0 | 18 | 34 | 1 | 18* | -1 | 31* | 19*
C/C(=N\Nc1ccc(C(=O)O)cc1)c1ccc(-n2ccnc2)cc1 | -5 | -5 | 3 | 0 | 18* | -5 | 15 | -8
O=C(c1cccc(-c2ccccc2F)c1)N1CC[C@@H](N2CCC(O)CC2)[C@H](O)C1 | 4 | -1 | 15 | 7 | 84* | 5 | 4 | -4
O=C(c1cc(COc2ccc(F)cc2Cl)on1)N1CCCCCCC1 | 8 | -6 | 12 | 8 | -8 | -30 | x | x
COc1ccccc1Cn1c(/C=C/c2ccccc2)nc2ccccc21 | 3 | 0 | 29 | 12 | -3 | -12 | x | x
CC(C)(C)NC(=O)NC(=O)COc1ccccc1C#N | -1 | 3 | 1 | 3 | 18* | -11 | 12 | 7
Cc1cc(C)c2c(N)c(C(=O)Nc3nccs3)sc2n1 | -7 | 0 | 33 | 11 | 30* | -6 | 62* | 51*
COc1ccc(C(=O)Nn2c(SCC(=O)NC3CCCC3)nc3ccccc3c2=O)cc1 | 5 | 4 | -63 | -58* | 72* | -9 | 52* | 49*
O=C(O)CCCCCn1c(SCC(=O)N2CCCC2)nc2ccsc2c1=O | -6 | 2 | -1 | 2 | 64* | -24 | 5 | -4
Cc1cccc(N=C2NN=C(c3ccc4c(c3)OCCO4)CS2)c1 | 2 | -8 | -55 | u | 28* | -7 | 40* | 34*
CN(C)c1ccc(-c2nc3ccccc3c(=O)[nH]2)cc1 | -6 | -1 | 20 | -3 | 34* | -5 | 68* | 53*
O=C(Nc1nnc(C2CCCCC2)s1)C1CC(=O)N(c2ccc(F)cc2)C1 (stereo unspecified) | -1 | 6 | 17 | -3 | -4 | -29 | x | x
Cc1nn(CC(=O)NC(C)c2ccccc2)c(C)c1[N+](=O)[O-] (stereo unspecified) | -2 | -1 | 20 | 1 | -3 | 1 | x | x
Cc1nn(C(C)C(=O)NCCN2CCCCCC2)c(=O)c2nn(-c3ccccc3)c(C)c12 (stereo unspecified) | -2 | -22 | 0 | -1 | 0 | -4 | x | x
